Screens (PubChem BioAssay)
KCNQ1 act – potentiators or activators of KCNQ1 channel, primary screen, cell-based, thallium flux, high-throughput | Potassium voltage-gated channel subfamily KQT member 1 (Homo sapiens), P51787 | B-score at 10 µM | hit rate 0.35% among 310,000 | AID 2648, 2010 | CHO-K1 KCNQ1, thallium flux FluxOR fluorescence; active compounds read high;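 active means fluorescence ratio B-score, a plate-corrected score, at least three library SD, with initial intensity B-score within 5 SD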
Target sequence (P51787 whole entry, looked up): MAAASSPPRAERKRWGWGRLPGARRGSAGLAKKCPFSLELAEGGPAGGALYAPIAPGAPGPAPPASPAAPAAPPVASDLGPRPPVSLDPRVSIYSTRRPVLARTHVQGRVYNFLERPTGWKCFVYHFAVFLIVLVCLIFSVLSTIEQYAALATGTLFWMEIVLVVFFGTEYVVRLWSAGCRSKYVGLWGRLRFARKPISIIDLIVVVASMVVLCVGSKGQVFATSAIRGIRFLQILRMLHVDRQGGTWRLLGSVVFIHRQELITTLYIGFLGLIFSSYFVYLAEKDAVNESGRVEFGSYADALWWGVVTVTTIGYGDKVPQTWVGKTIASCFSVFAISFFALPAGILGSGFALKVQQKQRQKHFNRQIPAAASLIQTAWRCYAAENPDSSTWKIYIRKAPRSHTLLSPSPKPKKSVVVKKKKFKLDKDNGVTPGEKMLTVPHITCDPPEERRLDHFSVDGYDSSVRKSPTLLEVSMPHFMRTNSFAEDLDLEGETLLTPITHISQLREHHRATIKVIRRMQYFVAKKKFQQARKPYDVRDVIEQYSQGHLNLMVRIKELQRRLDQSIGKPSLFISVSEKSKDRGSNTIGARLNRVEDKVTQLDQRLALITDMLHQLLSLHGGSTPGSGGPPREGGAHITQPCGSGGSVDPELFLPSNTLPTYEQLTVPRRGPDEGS
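assay system = KCNQ1-transfected CHO-K1 cells | medium = assay buffer with matched DMSO | probe or stimulus = depolarizing K+/Tl+ stimulus, K2SO4 and Tl2SO4 each 12.5 mM in 5x stock | dosing = single dose | incubation = dye 90 min, compound 20 min, room temperature | detection = kinetic FluxOR fluorescence, 10 s baseline plus 110 s post-stimulus | evaluation = ratio B score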
KCNK9 block – KCNK9 potassium channel inhibitors, primary screen, HEK293 cells, thallium flux. B-score at 10 µM. Potassium channel subfamily K member 9 (Homo sapiens), Q9NPC2. AID 488922, 2010. FluxOR thallium flux fluorescence; active compounds read low. hit rate 1.2% among 310,000;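 active means ratio B-score over 3 SD below the library mean, with starting fluorescence within 5 SD of its mean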;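 further: negative B-score means less thallium flux so channel inhibition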
Kir21 block – inhibitors of mouse Kir2.1 inward-rectifier potassium channel; HEK293-Kir2.1, FluxOR thallium flux fluorescence; active compounds read low; AID 1672, 2009; hit rate 0.85% among 310,000; B-score at 10 µM; Inward rectifier potassium channel 2 (Mus musculus), P35561;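 active means fluorescence ratio B-score at or below minus 3 SD of library scores, with starting-brightness B-score within 2 SD, cut at about -4.2 in these data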;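 further: channel flux triggered by added potassium and thallium sulfate stimulus; B-score of peak minus minimum fluorescence over baseline after thallium stimulus; more negative B-score means stronger Kir2.1 block with less thallium influx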
KCNQ1 inh – inhibitors of human KCNQ1 channel, primary screen, cell-based, thallium flux, high-throughput. Potassium voltage-gated channel subfamily KQT member 1 (Homo sapiens), P51787. CHO-K1 KCNQ1, FluxOR thallium flux fluorescence; active compounds read high. B-score at 10 µM. hit rate 1.3% among 310,000;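 active means compounds whose thallium flux B-score, printed positive for inhibition, exceeds three library SD while starting fluorescence stays within three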;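 further: channel opened by potassium depolarization with thallium stimulus after 20 min compound exposure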
hERG protect – hERG rescue from dofetilide block, primary screen, cell-based, CHO-hERG, FluxOR thallium flux, dofetilide IC70; Voltage-gated inwardly rectifying potassium channel KCNH2 (Homo sapiens), Q12809; dofetilide IC70 present; activation (rescue from dofetilide block), less the hit threshold, % at 10 µM; hit rate 0.51% among 310,000;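 active means activation above the mean of controls blocked by dofetilide plus 5 SD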;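 further: thallium influx through hERG after potassium depolarization seen as dye fluorescence rise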
KCNK3 block – human KCNK3 channel inhibitors, primary screen, CHO cells, FluxOR thallium flux, B-score. Potassium channel subfamily K member 3 (Homo sapiens), O14649. FluxOR fluorescence; active compounds read low. B-score at 10 µM. hit rate 0.84% among 340,000. AID 602410, 2012;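 active means B-score under library mean minus 4 SD, starting fluorescence ratio at most library mean plus 5 SD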;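 further: more negative B-score means stronger inhibition of thallium flux through KCNK3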
Numbers without * were called inactive; i = inactive; nt = no result shown. This is a sample that favours compounds with a hit; in the whole collection about 3.8% have one here.

SMILES	KCNQ1 act	KCNK9 block	Kir21 block	KCNQ1 inh	hERG protect	KCNK3 block
CN1CCN(CC(O)(c2ccc(Cl)cc2)c2ccc(Cl)cc2)CC1	i	i	-8.8*	i	-17	i
S=C(NCCc1ccccc1)N1CCn2cccc2C1c1cccnc1 (stereo not given)	15*	i	0.17	i	-12	i
O=C(Nc1ccc(Cl)cc1C(F)(F)F)C(Sc1nnc(-c2cccs2)o1)c1ccccc1 (stereo not given)	i	i	1.9	6*	-12	i
CC(CCc1ccccc1)NC(=O)Cc1ccccc1 (stereo not given)	i	i	-1.9	i	-8	i
O=S(=O)(Nc1cccc(S(=O)(=O)N2CCCC2)c1)c1cccs1	nt	nt	nt	nt	nt	i
CCOC(=O)C1CCCN(C(=O)CCc2nc3sc4c(c3c(=O)[nH]2)CCCC4)C1 (stereo not given)	nt	nt	nt	nt	nt	i
Cc1ccccc1C(=O)Nc1ccc(-c2nc3ccc(C(=O)c4ccccc4)cc3[nH]2)cc1	i	i	-0.51	6*	-24	i
CCN(C(=O)COC(=O)c1ccc(SC)cc1OC)C1CCS(=O)(=O)C1 (stereo not given)	nt	nt	nt	nt	nt	i
O=C(COc1ccc(-c2nnco2)cc1)Nc1ccc(C(F)(F)F)cc1	i	i	-4.7	i	-16	i
O=C(OCC(=O)N1CCc2ccccc21)[C@@H]1CCCN1S(=O)(=O)c1ccccc1F	nt	nt	nt	nt	nt	i
CN(C)CCOC(C1CCCCC1)C1CCCCC1	i	i	-4.6*	i	-8	i
Cc1cc(C)n(CCNC(=O)C2CCC(=O)N(Cc3ccc(Cl)cc3)C2)n1 (stereo not given)	i	i	0.65	i	-5	i
COc1ccc(-n2c(=O)c3c4c(sc3n3c(=S)[nH]nc23)COC(C(C)C)C4)cc1 (stereo not given)	i	i	-0.86	i	-5	i
CCOc1ccc(/C=C/C2=Cc3c(sc(NC(=O)CSc4n[nH]c(N)n4)c3C#N)C(C)(C)C2)cc1	i	i	0.12	i	-16	-8.8*
O=C(NCc1cccnc1)C1CC(c2ccccc2O)=NO1 (stereo not given)	i	i	0.97	i	-2	i
Brc1ccc(-c2nn3c(-c4ccco4)nnc3s2)o1	i	i	-0.11	i	-7	i
COc1ccc(N2CC(C(=O)Nc3ccc(S(=O)(=O)Nc4nccs4)cc3)CC2=O)c(OC)c1 (stereo not given)	nt	nt	nt	nt	nt	i
CCOC(=O)Cn1c(-c2ccccc2)nc2ccccc2c1=O	i	i	-0.17	i	-12	i
Cc1ccc(S(=O)(=O)N(C)C)cc1-n1c(SCC(=O)Nc2ccc(F)cc2Cl)nc2ccccc2c1=O	i	-8*	-2.6	i	-7	i
CN(C)CCCn1cnc2c(c1=N)C(c1ccccc1)c1ccc3ccccc3c1O2 (stereo not given)	i	i	-7.2*	i	-17	i
Cc1cccc(CS(=O)(=O)c2nnc([C@H](Cc3ccccc3)NC(=O)OC(C)(C)C)o2)c1	i	i	-8.1*	i	-22	i
CCCCOC(=O)C(NC(=O)c1ccccc1)=C(C)C	i	i	-0.01	i	-15	i
Cc1[nH]n2c(=O)cc(C(C)(C)C)nc2c1-c1ccccc1	15*	i	-1.5	i	8.6*	i
COc1cccc(NC(=O)CN(C)C(=O)c2ccccn2)c1	nt	nt	nt	nt	nt	i
CN(C)CCN(Cc1ccccc1)S(=O)(=O)c1ccc2c(c1)n(C)c(=O)c(=O)n2C	i	-7*	-2.6	i	-4	i
SMILES	KCNQ1 act	KCNK9 block	Kir21 block	KCNQ1 inh	hERG protect	KCNK3 block
O=[N+]([O-])c1ccccc1Sc1nccn1Cc1ccccc1	i	i	-4.9*	i	-10	i
COc1ccc(CCNc2nc(-c3ccncc3)cs2)cc1OC	i	i	-4	i	-9	i
COCCn1c(-c2ccc3ccccc3c2)nc2c1c(=O)[nH]c(=O)n2CC(C)C	i	i	1	i	-2	i
C=C(C)CSc1nc2sc3c(c2c(=O)n1-c1ccccc1)CCN(C)C3	i	i	1.4	i	-12	i
OCCC1CN(Cc2ccc(-c3ccco3)cc2)CCN1Cc1ccsc1 (stereo not given)	i	i	-4.5*	i	-18	i
CCn1c(O)c(N=NC(=S)NCC2CCCO2)c2ccccc21 (stereo not given)	i	i	0.16	i	6.3*	i
CC(C)=CCC/C(C)=C/CCC(C)NCCN1CCNCC1 (stereo not given)	i	i	-7.4*	i	-13	nt
COc1cc(CNC2CCCCCCC2)cc(Br)c1OCC#N	i	i	-4.8*	i	-5	i
CCC(C)C(=O)Nc1ccc(S(=O)(=O)N2CCCC2)cc1 (stereo not given)	i	i	-0.14	i	-5	i
O=c1c2cc(Br)ccc2nc(-c2ccc([N+](=O)[O-])cc2)n1O	26*	i	0.35	i	16*	i
c1ccc(C[C@H]2CN=C(Nc3ccccc3)N2CCCC2CCCC2)cc1	i	i	-5.6*	i	-20	i
CCN1CCN(CCNC(=O)c2ccc(/C=C3\Sc4ccccc4N(Cc4ccccc4F)C3=O)cc2)CC1	i	i	-4.7*	7*	-31	i
O=C(COc1ccccc1Cl)Nc1cccc(S(=O)(=O)NC2=NCCCCC2)c1	i	i	-2.3	i	-10	i
O[C@@H](c1cc(C(F)(F)F)nc2c(C(F)(F)F)cccc12)[C@H]1CCCCN1	i	i	-0.02	i	-13	i
CCC(c1nnnn1C1CCCCC1)N1CCN(C(=O)c2ccco2)CC1 (stereo not given)	i	i	0.83	i	-1	i
COc1ccc(NC(=O)/C(Cl)=C(/Cl)S(=O)(=O)Cc2ccccc2)cn1	i	i	-5*	i	-19	i
CCN1C(=O)/C(=C/c2ccc(C)s2)NC1=S	10*	i	-0.11	i	10*	i
O=[N+]([O-])c1ccc(O)c(/C=N/n2c(-c3ccccc3)n[nH]c2=S)c1	i	i	-1.9	7*	-26	i
COC(=O)c1[nH]c2ccc(F)cc2c1NS(=O)(=O)c1ccc(OC)cc1OC	i	-6.6*	0.01	i	-4	i
CN1CCN(c2ccccc2NC(=O)c2ccc(-c3ccccc3)cc2)CC1	i	i	-1.8	i	-14	-8.8*
COc1ccc(C(CC(=O)O)NC(=O)C(c2ccccc2)c2ccccc2)cc1 (stereo not given)	i	i	-0.08	i	11*	i
CC(C)=CCc1cc(-c2oc3cc(O)cc(O)c3c(=O)c2O)ccc1O	i	i	0.58	i	-13	i
CC(=O)c1cccc(NS(C)(=O)=O)c1	i	i	0.65	i	-2	i
O=C(CSc1ccc(-c2ccccc2)nn1)N1CCCCC1	i	i	-0.13	i	40*	i
